Assays:
Format in all cases: functional
Haemophilus influenzae = experiment: Antimicrobial activity against beta-lactamase-producing Haemophilus influenzae clinical isolate after 18 to 22 hrs by broth microdilution method in presence of beta-lactamase inhibitor BLI-489
Method in brief: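 Haemophilus isolates were tested in Haemophilus test medium by CLSI broth microdilution. Serial piperacillin dilutions carried BLI-489 fixed at 4 μg/ml. Inoculum was 10^5 CFU/ml, incubated 18 to 22 h at 35°C in ambient air. MIC was the lowest concentration completely inhibiting growth by eye.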

Staphylococcus aureus [1] = experiment: Antimicrobial activity against methicillin-resistant Staphylococcus aureus clinical isolate after 18 to 22 hrs by broth microdilution method in presence of beta-lactamase inhibitor BLI-489
Method in brief: (§1)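 CLSI broth microdilution in Mueller-Hinton II broth. Antibiotic in serial dilution with the β-lactamase inhibitor held at a constant 4 μg/ml. Inoculum 10^5 CFU/ml. Incubated 18 to 22 h at 35°C in ambient air.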

Staphylococcus aureus [2] = experiment: Antimicrobial activity against methicillin-susceptible Staphylococcus aureus clinical isolate after 18 to 22 hrs by broth microdilution method in presence of beta-lactamase inhibitor Tazobactam
Method in brief: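 CLSI broth microdilution of piperacillin-tazobactam in Mueller-Hinton II broth with serial dilutions. Inoculum was 10^5 CFU/ml. Incubation was 18 to 22 h at 35°C in ambient air. MIC was read as the lowest concentration giving complete inhibition of growth visible to the unaided eye.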

Enterococcus faecalis = experiment: Antimicrobial activity against vancomycin-resistant Enterococcus faecalis clinical isolate after 18 to 22 hrs by broth microdilution method in presence of beta-lactamase inhibitor Tazobactam; method in brief: as §1
Streptococcus pneumoniae = experiment: Antimicrobial activity against penicillin-resistant Streptococcus pneumoniae clinical isolate after 18 to 22 hrs by broth microdilution method in presence of beta-lactamase inhibitor Tazobactam
Method in brief: as §1, with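 “broth with 5% lysed horse blood.” for “broth.”, “air. MIC is the lowest concentration with no growth visible to the eye.” for “air.”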

Bacteroides fragilis = experiment: Antimicrobial activity against Bacteroides fragilis clinical isolate after 18 to 22 hrs by broth microdilution method in presence of beta-lactamase inhibitor Tazobactam
[3] = system: Bacteroides thetaiotaomicron; experiment: Antimicrobial activity against Bacteroides thetaiotaomicron clinical isolate after 18 to 22 hrs by broth microdilution method in presence of beta-lactamase inhibitor Tazobactam
Bacteroides uniformis = experiment: Antimicrobial activity against Bacteroides uniformis clinical isolate after 18 to 22 hrs by broth microdilution method
Clostridium perfringens = experiment: Antimicrobial activity against Clostridium perfringens clinical isolate after 18 to 22 hrs by broth microdilution method in presence of beta-lactamase inhibitor Tazobactam
Parvimonas micra = experiment: Antimicrobial activity against Peptostreptococcus micros clinical isolate after 18 to 22 hrs by broth microdilution method in presence of beta-lactamase inhibitor Tazobactam
[4] = system: Enterococcus casseliflavus; experiment: Antimicrobial activity against Enterococcus casseliflavus clinical isolate after 18 to 22 hrs by broth microdilution method in presence of beta-lactamase inhibitor BLI-489
Method in brief: (§2)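 CLSI broth microdilution in Mueller-Hinton II broth. Piperacillin serial dilutions were combined with BLI-489 held constant at 4 μg/ml. Inoculum was 10^5 CFU/ml. Plates were incubated 18 to 22 h at 35°C in ambient air. MIC was the lowest concentration completely inhibiting growth seen by the unaided eye. Piperacillin-tazobactam interpretive criteria were applied.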

Escherichia coli [5] = experiment: Antimicrobial activity against class A extended spectrum beta-lactamase- and class D OXA- producing Escherichia coli clinical isolate after 18 to 22 hrs by broth microdilution method in presence of beta-lactamase inhibitor BLI-489
Method in brief: (§3)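 CLSI broth microdilution in Mueller-Hinton II broth. Serial dilutions of piperacillin were tested with BLI-489 held at a constant 4 μg/ml. Inoculum was 10^5 CFU/ml. Plates were incubated 18 to 22 h at 35°C in ambient air. MIC was the lowest concentration giving complete growth inhibition by unaided eye.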

Escherichia coli [6] = experiment: Antimicrobial activity against Escherichia coli clinical isolate after 18 to 22 hrs by broth microdilution method in presence of beta-lactamase inhibitor BLI-489; method in brief: as §3
Escherichia coli [7] = experiment: Antimicrobial activity against Escherichia coli clinical isolate after 18 to 22 hrs by broth microdilution method in presence of beta-lactamase inhibitor Tazobactam
Klebsiella aerogenes = experiment: Antimicrobial activity against AmpC beta-lactamase-producing Enterobacter aerogenes clinical isolate after 18 to 22 hrs by broth microdilution method in presence of beta-lactamase inhibitor Tazobactam
Method in brief: (§4)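 Piperacillin-tazobactam was tested on recent clinical isolates by CLSI broth microdilution in Mueller-Hinton II broth, with tazobactam at constant 4 μg/ml. Wells held 10^5 CFU/ml and were incubated 18 to 22 h at 35°C in ambient air. MIC was the lowest concentration with no growth visible to the unaided eye.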

Enterobacter cloacae = experiment: Antimicrobial activity against AmpC beta-lactamase-producing Enterobacter cloacae clinical isolate after 18 to 22 hrs by broth microdilution method in presence of beta-lactamase inhibitor Tazobactam; method in brief: as §4
Citrobacter freundii [8] = experiment: Antimicrobial activity against Citrobacter freundii clinical isolate after 18 to 22 hrs by broth microdilution method in presence of beta-lactamase inhibitor Tazobactam; method in brief: as §4
Escherichia coli [9] = experiment: Antimicrobial activity against AmpC beta-lactamase-producing Escherichia coli clinical isolate after 18 to 22 hrs by broth microdilution method in presence of beta-lactamase inhibitor BLI-489; method in brief: as §2
Citrobacter freundii [10] = experiment: Antimicrobial activity against AmpC beta-lactamase-producing Citrobacter freundii clinical isolate after 18 to 22 hrs by broth microdilution method in presence of beta-lactamase inhibitor BLI-489; method in brief: as §2
Citrobacter koseri = experiment: Antimicrobial activity against Citrobacter koseri clinical isolate after 18 to 22 hrs by broth microdilution method in presence of beta-lactamase inhibitor BLI-489; method in brief: as §2
Acinetobacter baumannii [11] = experiment: Antimicrobial activity against Acinetobacter baumannii clinical isolate after 18 to 22 hrs by broth microdilution method in presence of beta-lactamase inhibitor Tazobactam; method in brief: as §4
Acinetobacter baumannii [12] = experiment: Antimicrobial activity against Acinetobacter baumannii clinical isolate after 18 to 22 hrs by broth microdilution method in presence of beta-lactamase inhibitor BLI-489; method in brief: as §2
Acinetobacter lwoffii = experiment: Antimicrobial activity against Acinetobacter lwoffii clinical isolate after 18 to 22 hrs by broth microdilution method in presence of beta-lactamase inhibitor Tazobactam; method in brief: as §4

CCN1CCN(C(=O)N[C@@H](C(=O)N[C@@H]2C(=O)N3[C@@H]2SC(C)(C)[C@@H]3C(=O)O)c2ccccc2)C(=O)C1=O [PIPERACILLIN]
8 µg/mL: MIC90 [3] | MIC90 [4] | MIC50 (Enterobacter cloacae) | MIC90 (Citrobacter koseri)
0.03 µg/mL: MIC90 (Clostridium perfringens) | MIC50 (Parvimonas micra)
1 µg/mL: MIC50 (Staphylococcus aureus [2])
≤ 0.015 µg/mL: MIC (Clostridium perfringens) | MIC50 (Clostridium perfringens)
> 8 µg/mL: MIC (Klebsiella aerogenes)
≤ 0.12 µg/mL: MIC50 (Acinetobacter lwoffii)
0.25 µg/mL: MIC90 (Bacteroides fragilis) | MIC90 (Parvimonas micra)
32 µg/mL: MIC50 (Staphylococcus aureus [1]) | MIC90 (Bacteroides uniformis) | MIC90 (Enterobacter cloacae) | MIC90 (Acinetobacter lwoffii)
4 µg/mL: MIC90 (Streptococcus pneumoniae) | MIC50 [3] | MIC50 (Klebsiella aerogenes) | MIC50 (Citrobacter freundii [10])
2 µg/mL: MIC90 (Staphylococcus aureus [2]) | MIC50 (Enterococcus faecalis) | MIC50 (Streptococcus pneumoniae) | MIC50 [4] | MIC (Escherichia coli [5]) | MIC50 (Escherichia coli [5]) | MIC50 (Escherichia coli [7]) | MIC90 (Escherichia coli [7]) | MIC50 (Escherichia coli [9]) | MIC50 (Citrobacter koseri)
≤ 0.004 µg/mL: MIC (Haemophilus influenzae) | MIC50 (Haemophilus influenzae) | MIC90 (Haemophilus influenzae)
128 µg/mL: MIC90 (Escherichia coli [6]) | MIC90 (Citrobacter freundii [8])
16 µg/mL: MIC50 (Bacteroides uniformis) | MIC90 (Escherichia coli [5]) | MIC90 (Klebsiella aerogenes) | MIC90 (Escherichia coli [9])
0.06 µg/mL: MIC50 (Bacteroides fragilis)
> 128 µg/mL: MIC90 (Enterococcus faecalis) | MIC50 (Acinetobacter baumannii [11]) | MIC90 (Acinetobacter baumannii [11]) | MIC50 (Acinetobacter baumannii [12]) | MIC90 (Acinetobacter baumannii [12])
64 µg/mL: MIC50 (Escherichia coli [6]) | MIC50 (Citrobacter freundii [8]) | MIC90 (Citrobacter freundii [10])

Reference: ChEMBL document CHEMBL1629583, “Establishment of in vitro susceptibility testing methodologies and comparative activities of piperacillin in combination with the penem {beta}-lactamase inhibitor BLI-489” (2009)
